The subject of test [1] is Mus musculus. Description: Evaluated in vivo for their ability to decrease plasma glucose levels in diabetic C57BL/KsJ db/db mouse at a dose 100 mg/kg/day. *p indicates <0.05. The test is classed as functional. In a few lines:
(§1)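 Mice dosed orally once daily for 4 days; plasma glucose and insulin measured and expressed as percent change versus a vehicle-treated group (mean ± SE, 4-6 mice/group). NS is generally less than -15% change. Significance is versus vehicle-treated mice.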

Test [2] deals with Mus musculus. Description: Evaluated in vivo for their ability to decrease plasma glucose levels in diabetic C57BL/KsJ ob/ob mouse at a dose 50 mg/kg/day. The test is classed as functional, organism-based. In a few lines: (§2)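 Diabetic db/db or ob/ob mice dosed orally once daily for 4 days. Plasma glucose and insulin reported as percent change from a vehicle-treated group. 4-6 mice per group. Significance set at p < 0.05 or p < 0.01 versus vehicle; NS means generally less than -15% change.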

Test [3] has as its system Mus musculus. Description: Evaluated for their ability to decrease plasma insulin levels in mouse at a dose 50 mg/kg/day. **p indicates <0.01. The test is classed as functional. In short, it runs like this: as §2
Test [4] has as its target T1, Tyrosine-protein phosphatase non-receptor type 1 (Rattus norvegicus) (UniProt P20417).
T1 sequence (whole entry): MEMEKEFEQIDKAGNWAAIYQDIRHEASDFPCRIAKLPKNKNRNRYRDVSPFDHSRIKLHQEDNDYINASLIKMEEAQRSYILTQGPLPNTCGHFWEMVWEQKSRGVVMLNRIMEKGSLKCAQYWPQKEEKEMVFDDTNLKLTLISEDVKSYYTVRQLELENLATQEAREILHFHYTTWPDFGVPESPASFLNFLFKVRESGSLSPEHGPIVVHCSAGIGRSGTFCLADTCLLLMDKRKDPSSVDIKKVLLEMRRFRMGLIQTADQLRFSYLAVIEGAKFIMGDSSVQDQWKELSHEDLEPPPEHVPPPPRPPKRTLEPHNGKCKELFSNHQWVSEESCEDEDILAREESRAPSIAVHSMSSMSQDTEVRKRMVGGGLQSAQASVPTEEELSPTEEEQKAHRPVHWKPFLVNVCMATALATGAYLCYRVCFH
The test is described as follows: Inhibition of PTPase (PTP1B) activity in rat hepatic membrane at 50 uM concentration, using pNPP as the substrate. The test is classed as cell membranes. The note with it: Liver. In short, it runs like this:
(§3)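 Liver membranes from male Sprague-Dawley rats (100-150 g), about 30 µg protein per well. Preincubated 10 min at 37 °C with compound in 1.25% DMSO in 50 mM HEPES pH 7.4. Then 6.33 mM pNPP for 30 min at 37 °C, stopped with NaOH. p-Nitrophenol read at 410 nm. Run in triplicate. Reported as percent of untreated control.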

In test [5] the test system is Mus musculus. The test is described as follows: Evaluated for their ability to decrease plasma insulin levels in mouse at a dose 100 mg/kg/day; NS=not significant. The test is classed as functional, organism-based. In short, it runs like this:
as §2

For test [6], the system named is Mus musculus. The test is described as follows: Evaluated in vivo for their ability to decrease plasma glucose levels in diabetic C57BL/KsJ db/db mouse at a dose 100 mg/kg/day.([…]). The test is classed as functional. In short, it runs like this: as §2
In test [7] the target is T1, Tyrosine-protein phosphatase non-receptor type 1 (Rattus norvegicus). The test is described as follows: IC50 for PTPase activity, recombinant r-PTP1B as the enzyme .
The test system of test [8] is Mus musculus. The test is described as follows: Evaluated in vivo for their ability to decrease plasma glucose levels in diabetic C57BL/KsJ db/db mouse at a dose 100 mg/kg/day; NS is not significant. The test is classed as functional, organism-based. In short, it runs like this: as §2
Test [9] has as its system Mus musculus. Description: Evaluated in vivo for their ability to decrease plasma glucose levels in diabetic C57BL/KsJ ob/ob mouse at a dose 70 mg/kg/day; NS is not significant. The test is classed as functional, organism-based. In a few lines: as §2
Test [10] addresses T1, Tyrosine-protein phosphatase non-receptor type 1 (Rattus norvegicus). Description: Inhibition of Protein-tyrosine phosphatase 1B activity in rat hepatic membrane at a concentration of 50 uM using pNPP as the substrate. The test is classed as cell membranes. The note with it: Liver. In a few lines:
as §3

Test [11] shares this target. Description: Inhibition of PTPase activity using recombinant Protein-tyrosine phosphatase 1B as the enzyme and IR-triphosphopeptide as substrate at 50 uM. In a few lines:
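Recombinant rat PTP1B (human 321-aa form assayed the same way), activity about 1000-2000 nmol/min/mg, preincubated with compound for 10 min at 37 °C in HEPES pH 7.4. The reaction is started with 50 µM triphosphorylated insulin receptor 1142-1153 dodecapeptide and run 30 min at 37 °C. Released phosphate read by malachite green-molybdate at 650 nm, in quadruplicate. Result is percent inhibition versus control.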

In test [12] the test system is Mus musculus. Description: Evaluated for their ability to decrease plasma insulin levels in mouse at a dose 70 mg/kg/day; NS is not significant. The test is classed as functional, organism-based. In a few lines:
as §2

Test [13] concerns Mus musculus. The test is described as follows: Evaluated in vivo for their ability to decrease plasma glucose levels in diabetic C57BL/KsJ ob/ob mouse at a dose 100 mg/kg/day. The test is classed as functional. In short, it runs like this:
as §1

In test [14] the test system is Mus musculus. Description: Evaluated for their ability to decrease plasma insulin levels in mouse at a dose 100 mg/kg/day. The test is classed as functional. In short, it runs like this:
as §1

In test [15] the target is T2, Tyrosine-protein phosphatase non-receptor type 1 (Rattus norvegicus, UniProt P20417).
T2 sequence (P20417 whole entry): T1 sequence (whole entry)
Description: Inhibition of PTPase activity using recombinant r-PTP1B as the enzyme and IR-triphosphopeptide as substrate. In a few lines:
(§4)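 Rat recombinant PTP1B in 33 mM TRIS-HCl, 2 mM EDTA, 50 mM β-mercaptoethanol, pH 7.4 (about 1000-2000 nmol/min/mg). Preincubated 10 min at 37 °C with or without compound in HEPES buffer pH 7.4. Released phosphate read by malachite green-ammonium molybdate at 650 nm against a phosphate standard. Quadruplicates. IC50 by four-parameter logistic fit.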

In test [16] the test system is Mus musculus. The test is described as follows: Evaluated in vivo for their ability to decrease plasma glucose levels in diabetic C57BL/KsJ ob/ob mouse at a dose 100 mg/kg/day; **p indicates <0.01. The test is classed as functional. In short, it runs like this: as §1
In test [17] the target is T3, Tyrosine-protein phosphatase non-receptor type 1 (Homo sapiens) (UniProt P18031).
T3 sequence (whole entry): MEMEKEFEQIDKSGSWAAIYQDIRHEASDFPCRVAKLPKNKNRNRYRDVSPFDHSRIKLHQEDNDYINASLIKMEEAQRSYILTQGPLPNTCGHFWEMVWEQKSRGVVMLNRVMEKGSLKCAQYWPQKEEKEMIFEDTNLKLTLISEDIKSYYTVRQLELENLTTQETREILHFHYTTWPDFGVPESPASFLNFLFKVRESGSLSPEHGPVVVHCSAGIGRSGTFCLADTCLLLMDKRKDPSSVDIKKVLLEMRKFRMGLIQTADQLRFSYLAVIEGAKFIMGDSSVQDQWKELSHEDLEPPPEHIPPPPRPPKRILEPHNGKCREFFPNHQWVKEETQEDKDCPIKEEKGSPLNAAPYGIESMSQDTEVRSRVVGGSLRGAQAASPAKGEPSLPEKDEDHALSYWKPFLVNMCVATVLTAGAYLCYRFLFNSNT
The test is described as follows: % inhibition of PTPase activity, recombinant human Protein-tyrosine phosphatase 1B as the enzyme at a concentration 50 uM. In a few lines:
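Human recombinant PTP1B (321 aa form) dephosphorylating IR-triphosphopeptide (pY1146/1150/1151), 50 µM final. Run as for the rat enzyme: 10 min preincubation with compound at 37 °C, pH 7.4, then 30 min reaction at 37 °C. Phosphate read by malachite green-ammonium molybdate at 650 nm. Quadruplicates. IC50 by four-parameter logistic regression.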

Test [18] relates to Mus musculus. Description: Evaluated for their ability to decrease plasma insulin levels in mouse at a dose 100 mg/kg/day; **p indicates <0.01. The test is classed as functional. In a few lines:
as §1

The test system of test [19] is Mus musculus. The test is described as follows: Evaluated in vivo for their ability to decrease plasma glucose levels in diabetic C57BL/KsJ db/db mouse at a dose 100 mg/kg/day; NS is non significant, generally less than - 15% change. The test is classed as functional, organism-based. In a few lines:
as §2

Test [20] has as its target T2, Tyrosine-protein phosphatase non-receptor type 1. The test is described as follows: Inhibition of PTPase activity using recombinant r-PTP1B and IR-triphosphopeptide as substrate; ND is no data. In short, it runs like this: as §4
Test [21] deals with T4, Tyrosine-protein phosphatase non-receptor type 1 (Mus musculus) (UniProt P35821).
T4 sequence (whole entry): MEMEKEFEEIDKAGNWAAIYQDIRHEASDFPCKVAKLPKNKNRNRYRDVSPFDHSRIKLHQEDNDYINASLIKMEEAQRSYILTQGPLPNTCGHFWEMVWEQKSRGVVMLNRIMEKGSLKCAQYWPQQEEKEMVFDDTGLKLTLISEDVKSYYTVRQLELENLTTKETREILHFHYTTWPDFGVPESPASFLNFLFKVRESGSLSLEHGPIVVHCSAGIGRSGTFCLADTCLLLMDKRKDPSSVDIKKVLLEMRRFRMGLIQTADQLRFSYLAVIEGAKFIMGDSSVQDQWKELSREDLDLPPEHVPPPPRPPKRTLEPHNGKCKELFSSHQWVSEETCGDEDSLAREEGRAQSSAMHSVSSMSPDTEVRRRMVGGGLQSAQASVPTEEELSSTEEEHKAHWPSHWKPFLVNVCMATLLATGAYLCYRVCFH
The test is described as follows: Ability to decrease plasma insulin levels in mouse at a dose 100 mg/kg/day. The test is classed as functional, organism-based. In short, it runs like this: as §2

In test [22] the target is T4, Tyrosine-protein phosphatase non-receptor type 1 (Mus musculus). The test is described as follows: In vivo ability to decrease plasma glucose levels in diabetic C57BL/KsJ ob/ob mouse at a dose 100 mg/kg/day. The test is classed as functional, organism-based. In short, it runs like this: as §2
Test [23] addresses T1, Tyrosine-protein phosphatase non-receptor type 1 (Rattus norvegicus). Description: Inhibition of PTPase activity in rat hepatic membrane at a concentration of 250 uM using pNPP as the substrate. The note with it: Liver. The test is classed as cell membranes. In a few lines: as §3

Calls of active or inactive are those of the source. The rule behind the calls is not given here.

`Cc1oc(-c2ccc(C(F)(F)F)cc2)nc1COc1cccc(/C=C/C(C)n2oc(=O)[nH]c2=O)c1` (stereo not drawn): the Decrease stood at 41% in the test on Mus musculus [1] and 83% in the test on Mus musculus [3]. Besides, the Decrease entry with Mus musculus [2] is “inactive”. The same compound registered an inhibition in test [4] of 49%.

For `CCCCCCCC/C(=C\Cn1oc(=O)[nH]c1=O)c1cccc(OCc2nc(-c3ccc(C(F)(F)F)cc3)oc2C)c1`, the Decrease entry in the test with Mus musculus [5] was “inactive”. The same compound registered a Decrease in the test on Mus musculus [6] of 43%. Moreover, the IC50 in test [7] came to 400 nM.

On to `C/C(=C\C=C\Cn1oc(=O)[nH]c1=O)c1cccc(OCc2nc(-c3ccccc3)oc2C)c1`, for which the Decrease entry in the test on Mus musculus [8], in the test with Mus musculus [9] and with Mus musculus [12] was “inactive” each time. Moreover, the inhibition came out at 57% in test [10] and 1.4% in [11].

Turning to `C/C(=C\Cn1oc(=O)[nH]c1=O)c1cccc(OCc2nc(-c3ccc(C(F)(F)F)cc3)oc2-c2ccccc2)c1`, the values for the Decrease with Mus musculus [13] and in the test on Mus musculus [14] were 25% and 30%, respectively. Besides, the IC50 in test [15] turned out to be 300 nM.

With `CCC/C(=C\Cn1oc(=O)[nH]c1=O)c1cccc(OCc2nc(-c3ccc(C(F)(F)F)cc3)oc2C)c1`, the Decrease in the test on Mus musculus [16] came out at 58%; with Mus musculus [1], 59%; in the test on Mus musculus [18], 82%. Besides, the inhibition came to 58% in [10], 2% in test [11] and 1.9% in [17].

`C/C(=C\CC1OC(=O)NC1=O)c1cccc(OCCc2nc(-c3ccccc3)oc2C)c1` (stereo not drawn): the Decrease result in the test on Mus musculus [19] is “inactive”. Besides, in test [20], the IC50 entry is listed as “Not significant”. The Decrease entry in test [21] and in [22] was “Not significant” throughout. In addition, in test [4], the inhibition worked out at 36%.

With `Cc1c(C)c2c(c(C)c1O)CCC(C)(COc1ccc(CC3SC(=O)NC3=O)cc1)O2` (stereo not drawn) [TROGLITAZONE], the Decrease in the test with Mus musculus [6] was 34%. Moreover, the inhibition in [23] stood at 29%.

For orientation: inhibition means the share of the control response that was lost under treatment. In general, IC50 refers to the concentration needed to halve the response being measured.
